Measurements from ChEMBL document CHEMBL4354800, “Amphiphilic nebramine-based hybrids Rescue legacy antibiotics from intrinsic resistance in multidrug-resistant Gram-negative bacilli” (Eur J Med Chem, 2019).

Legend:
Format in all cases: functional
Pseudomonas aeruginosa [1] = assay: Potentiation of minocycline-induced antibacterial activity against wild type Pseudomonas aeruginosa PAO1 assessed as fold reduction in minocycline MIC at 9 uM incubated for 18 hrs by broth microdilution method
Method in brief: (§1)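 CLSI broth microdilution. Overnight cultures were set to 0.5 McFarland in saline, diluted 1:50 in Mueller-Hinton broth to a final 5 × 10^5 CFU/mL, and incubated 18 h at 37 °C against 2-fold antibiotic dilutions. A fixed adjuvant level was present throughout. MIC = lowest concentration with no visible turbidity, confirmed at 590 nm. Potentiation = fold drop in antibiotic MIC versus antibiotic alone.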

Pseudomonas aeruginosa [2] = assay: Potentiation of rifampicin-induced antibacterial activity against MDR/XDR Pseudomonas aeruginosa isolate PA260-97103 harboring GyrA T83I mutant assessed as fold reduction in rifampicin MIC at 9 uM incubated for 18 hrs by broth microdilution method; method in brief: as §1
Pseudomonas aeruginosa [3] = assay: Potentiation of moxifloxacin-induced antibacterial activity against wild type Pseudomonas aeruginosa PAO1 assessed as fold reduction in moxifloxacin MIC at 9 uM incubated for 18 hrs by broth microdilution method
Method in brief: (§2)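 Antibiotic MIC determined by CLSI broth microdilution (MHB, 5 × 10^5 CFU/mL, 18 h, 37 °C), once alone and once with a fixed concentration of the adjuvant. Potentiation is the ratio of the antibiotic MIC alone to its MIC in the presence of the adjuvant.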

Acinetobacter baumannii [4] = assay: Synergistic antibacterial activity against multidrug-resistant Acinetobacter baumannii ATCC 17978 assessed as fractional inhibitory concentration index in presence of minocycline incubated for 18 hrs by broth dilution method
Escherichia coli [5] = assay: Synergistic antibacterial activity against Escherichia coli 107115 assessed as fractional inhibitory concentration index in presence of rifampicin incubated for 18 hrs by broth dilution method
Method in brief: (§3)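 Checkerboard titration of the adjuvant against the antibiotic, run under the CLSI microdilution conditions (MHB, 5 × 10^5 CFU/mL, 18 h, 37 °C). Each agent's FIC is its MIC in combination divided by its MIC alone; FICI is the sum of the two FICs. FICI ≤0.5 was read as synergy, >0.5–4.0 as no interaction, and >4.0 as antagonism.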

Acinetobacter baumannii [6] = assay: Synergistic antibacterial activity against multidrug-resistant Acinetobacter baumannii AB110193 assessed as fractional inhibitory concentration index in presence of rifampicin incubated for 18 hrs by broth dilution method
Acinetobacter baumannii [7] = assay: Synergistic antibacterial activity against multidrug-resistant Acinetobacter baumannii ATCC 17978 assessed as fractional inhibitory concentration index in presence of rifampicin incubated for 18 hrs by broth dilution method
Pseudomonas aeruginosa [8] = assay: Antimicrobial activity against XDR Pseudomonas aeruginosa PA264 infected in Galleria mellonella larvae assessed as survival rate at 100 mg/kg administered 2 hrs post-inoculation measured after 18 hrs relative to control
Method in brief: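 G. mellonella larvae were injected with ~5 CFU of P. aeruginosa PA264 (10 µL of 5 × 10^2 CFU/mL in PBS) and held 2 h at 37 °C. A single 10 µL injection followed: monotherapy or rifampicin + compound (25+25, 50+50 or 75+75 mg/kg), with PBS as control. Larvae kept at 37 °C were scored every 6 h to 24 h; dead = no response to touch. n = 30 (two runs of 15); Kaplan-Meier.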

Escherichia coli [9] = assay: Synergistic antibacterial activity against Escherichia coli 107115 assessed as fractional inhibitory concentration index in presence of minocycline incubated for 18 hrs by broth dilution method; method in brief: as §3
Klebsiella pneumoniae = assay: Potentiation of minocycline-induced antibacterial activity against Klebsiella pneumoniae 116381 assessed as fold reduction in minocycline MIC at 7.5 uM incubated for 18 hrs by broth dilution method; method in brief: as §2
Pseudomonas aeruginosa [10] = assay: Potentiation of moxifloxacin-induced antibacterial activity against wild type Pseudomonas aeruginosa PAO1 assessed as fold reduction in moxifloxacin MIC at 7.5 uM incubated for 18 hrs by broth microdilution method; method in brief: as §1
Acinetobacter baumannii [11] = assay: Synergistic antibacterial activity against multidrug-resistant Acinetobacter baumannii 110193 assessed as fractional inhibitory concentration index in presence of minocycline incubated for 18 hrs by broth dilution method
Pseudomonas aeruginosa [12] = assay: Potentiation of rifampicin-induced antimicrobial activity against MDR/XDR Pseudomonas aeruginosa isolate PA262-101856 harboring GyrA Thr83Ile mutant assessed as rifampicin MIC80 incubated for 18 hrs by broth microdilution method (reference value: 16 microg/ml); details: isolate PA262-101856, 18 h
Acinetobacter baumannii [13] = assay: Synergistic antibacterial activity against multidrug-resistant Acinetobacter baumannii AB027 assessed as fractional inhibitory concentration index in presence of rifampicin incubated for 18 hrs by broth dilution method
Pseudomonas aeruginosa [14] = assay: Potentiation of minocycline-induced antibacterial activity against MDR/XDR Pseudomonas aeruginosa isolate 101885 harboring GyrA T83I mutant assessed as fold reduction in minocycline MIC at 7.5 uM incubated for 18 hrs by broth microdilution method
Pseudomonas aeruginosa [15] = assay: Potentiation of minocycline-induced antimicrobial activity against MDR/XDR Pseudomonas aeruginosa isolate PA264-104354 harboring GyrA Thr83Ile mutant assessed as minocycline MIC80 incubated for 18 hrs by broth microdilution method (reference value: 32 microg/ml); details: isolate PA264-104354, 18 h
Acinetobacter baumannii [16] = assay: Antimicrobial activity against multidrug-resistant Acinetobacter baumannii 110193 incubated for 18 hrs by broth dilution method; details: Acinetobacter baumannii, 110193, 18 h
Method in brief: (§4)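 Broth microdilution per CLSI: overnight cultures set to 0.5 McFarland in saline, diluted 1:50 in Mueller-Hinton broth to a final 5 × 10^5 CFU/mL, added to 2-fold serial dilutions, incubated 18 h at 37 °C; MIC is the lowest concentration without visible turbidity, confirmed at 590 nm.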

Acinetobacter baumannii [17] = assay: Synergistic antibacterial activity against multidrug-resistant Acinetobacter baumannii AB031 assessed as fractional inhibitory concentration index in presence of minocycline incubated for 18 hrs by broth dilution method
Acinetobacter baumannii [18] = assay: Synergistic antibacterial activity against multidrug-resistant Acinetobacter baumannii AB027 assessed as fractional inhibitory concentration index in presence of minocycline incubated for 18 hrs by broth dilution method
Pseudomonas aeruginosa [19] = assay: Potentiation of rifampicin-induced antimicrobial activity against MDR/XDR Pseudomonas aeruginosa isolate PA259-96918 harboring GyrA Thr83Ile mutant assessed as rifampicin MIC80 incubated for 18 hrs by broth microdilution method (reference value: 16 microg/ml); details: isolate PA259-96918, 18 h
Acinetobacter baumannii [20] = assay: Antimicrobial activity against multidrug-resistant Acinetobacter baumannii AB031 incubated for 18 hrs by broth dilution method; details: AB031, 18 h; method in brief: as §4
Acinetobacter baumannii [21] = assay: Potentiation of rifampicin-induced antibacterial activity against multidrug-resistant Acinetobacter baumannii 110193 assessed as fold reduction in rifampicin MIC at 7.5 uM incubated for 18 hrs by broth dilution method; method in brief: as §1
Pseudomonas aeruginosa [22] = assay: Potentiation of rifampicin-induced antimicrobial activity against MDR/XDR Pseudomonas aeruginosa isolate 91433 devoid of GyrA Thr83Ile mutant assessed as rifampicin MIC50 incubated for 18 hrs by broth microdilution method (reference value: 8 microg/ml); details: isolate 91433, 18 h
Pseudomonas aeruginosa [23] = assay: Potentiation of rifampicin-induced antibacterial activity against MDR/XDR Pseudomonas aeruginosa isolate 101885 harboring GyrA T83I mutant assessed as fold reduction in rifampicin MIC at 7.5 uM incubated for 18 hrs by broth microdilution method; method in brief: as §1

Question: Which results are given for `Cl.Cl.Cl.Cl.Cl.Cl.NC[C@H]1O[C@H](O[C@H]2[C@H](OCCCCCCCCCCN3CCN(Cc4cccc5ccccc45)CC3)[C@@H](O)[C@H](N)C[C@@H]2N)[C@H](N)C[C@@H]1O`?
Answer: fold change (FC) (Pseudomonas aeruginosa [1]): 16; fold change (FC) (Pseudomonas aeruginosa [2]): 64; fold change (FC) (Pseudomonas aeruginosa [3]): 32

Question: How did the “fractional inhibitory concentration index (FICI)” value (Acinetobacter baumannii [4]) turn out when `Cl.Cl.Cl.Cl.Cl.NC[C@H]1O[C@H](O[C@H]2[C@H](OCCCCCCCCCCCCN3CCN(c4cc5c(cc4F)c(=O)c(C(=O)O)cn5C4CC4)CC3)[C@@H](O)[C@H](N)C[C@@H]2N)[C@H](N)C[C@@H]1O` was run?
Answer: 0.52

Question: And the “fractional inhibitory concentration index (FICI)” value (Escherichia coli [5])?
Answer: 0.015 - 0.02

Question: And the “fractional inhibitory concentration index (FICI)” value (Acinetobacter baumannii [6])?
Answer: 0.016 - 0.031

Question: And the “fractional inhibitory concentration index (FICI)” value (Acinetobacter baumannii [7])?
Answer: 0.016

Question: What about the survival at 100 mg/kg (Pseudomonas aeruginosa [8]) of the same molecule?
Answer: 0%

Question: What about the “fractional inhibitory concentration index (FICI)” value (Escherichia coli [9]) of the same molecule?
Answer: 0.133

Question: How did the “fold change (FC)” value (Klebsiella pneumoniae) turn out when `COc1c(N2C[C@@H]3CCCN(CCCCCCCCCCCCO[C@@H]4[C@@H](O)[C@H](N)C[C@H](N)[C@H]4O[C@H]4O[C@H](CN)[C@@H](O)C[C@H]4N)[C@@H]3C2)c(F)cc2c(=O)c(C(=O)O)cn(C3CC3)c12.Cl.Cl.Cl.Cl.Cl` was run?
Answer: 16

Question: What about the “fold change (FC)” value (Pseudomonas aeruginosa [10]) of the same molecule?
Answer: 8

Question: What about the “fractional inhibitory concentration index (FICI)” value (Acinetobacter baumannii [11]) of the same molecule?
Answer: >1

Question: And the MIC80 (Pseudomonas aeruginosa [12])?
Answer: 0.13 µg/mL

Question: What about the “fractional inhibitory concentration index (FICI)” value (Acinetobacter baumannii [13]) of the same molecule?
Answer: 0.031 - 0.047

Question: What about the “fold change (FC)” value (Pseudomonas aeruginosa [14]) of the same molecule?
Answer: 16

Question: What about the MIC80 (Pseudomonas aeruginosa [15]) of the same molecule?
Answer: 1 µg/mL

Question: And the MIC (Acinetobacter baumannii [16])?
Answer: > 256 µg/mL

Question: What about the “fractional inhibitory concentration index (FICI)” value (Acinetobacter baumannii [17]) of the same molecule?
Answer: >1

Question: And the “fractional inhibitory concentration index (FICI)” value (Acinetobacter baumannii [18])?
Answer: >1

Question: What about the MIC80 (Pseudomonas aeruginosa [19]) of the same molecule?
Answer: 0.13 µg/mL

Question: What about the MIC (Acinetobacter baumannii [20]) of the same molecule?
Answer: 128 µg/mL

Question: And the “fold change (FC)” value (Acinetobacter baumannii [21])?
Answer: 32

Question: And the MIC50 (Pseudomonas aeruginosa [22])?
Answer: 0.06 µg/mL

Question: What about the “fold change (FC)” value (Pseudomonas aeruginosa [23]) of the same molecule?
Answer: 128
